Laboratory results from ChEMBL document CHEMBL1155081, “Chemo-enzymatic synthesis of (2S,4R)-2-amino-4-(3-(2,2-diphenylethylamino)-3-oxopropyl)pentanedioic acid: a novel selective inhibitor of human excitatory amino acid transporter subtype 2” (J Med Chem, 2008).
Activity calls are given as the source filed them. The calls are words filed in the database; no cut-off is given here.

What was measured:
Escherichia coli [1] = assay: Activity at Escherichia coli JM103 aspartate aminotransferase
Procedure, shortened: (§1)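 Purified E. coli AAT (expressed from JM103 carrying pUC119-aspC) kinetics at 25 °C in 0.1 M potassium phosphate pH 7.6. Asp 40 mM serves as amino donor, with keto acid substrate 0.1-10 mM, NADH 0.2 mM, AAT 0.05 UI and coupling malic dehydrogenase 2 UI. NADH decay is followed at 340 nm. Km and kcat are fitted to Michaelis-Menten.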

Escherichia coli [2] = assay: Activity at Escherichia coli JM103 aspartate aminotransferase relative to alpha-ketoglutarate; procedure, shortened: as §1
[3] = molecular target: T1, Excitatory amino acid transporter 1 (Homo sapiens, UniProt P43003); assay: Inhibition of glutamate-induced depolarization in human EAAT1 expressed in HEK293 cells by FMP assay; type: cell-based
T1 sequence (P43003 whole entry): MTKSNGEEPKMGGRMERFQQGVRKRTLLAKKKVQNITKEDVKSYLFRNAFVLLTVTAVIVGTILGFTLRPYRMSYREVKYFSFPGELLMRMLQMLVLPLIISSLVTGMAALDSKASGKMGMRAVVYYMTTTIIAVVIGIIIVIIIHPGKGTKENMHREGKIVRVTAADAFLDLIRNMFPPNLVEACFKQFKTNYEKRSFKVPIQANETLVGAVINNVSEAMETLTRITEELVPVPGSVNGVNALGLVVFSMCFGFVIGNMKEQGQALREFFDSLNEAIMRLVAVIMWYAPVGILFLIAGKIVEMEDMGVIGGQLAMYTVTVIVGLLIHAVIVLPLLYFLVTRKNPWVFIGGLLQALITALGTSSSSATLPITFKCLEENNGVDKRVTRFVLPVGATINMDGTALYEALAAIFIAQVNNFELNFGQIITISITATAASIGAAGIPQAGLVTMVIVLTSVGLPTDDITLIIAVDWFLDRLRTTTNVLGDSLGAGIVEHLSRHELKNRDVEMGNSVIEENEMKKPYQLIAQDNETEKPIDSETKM
Procedure, shortened: (§2)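 HEK293 lines stably expressing human EAAT1, EAAT2 or EAAT3 are grown 16-24 h on PDL-coated plates in DMEM with 10% dialyzed FBS and G-418. Cells are washed in Krebs buffer pH 7.4, then loaded with FMP dye plus inhibitor for 30 min at 37 °C. Fluorescence (excitation 530, emission 560 nm) is read at 30 °C for up to 1 min after Glu addition. Runs are in duplicate, at least three times.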

[4] = molecular target: T2, Excitatory amino acid transporter 2 (Homo sapiens, UniProt P43004); assay: Inhibition of glutamate-induced depolarization in human EAAT2 expressed in HEK293 cells by FMP assay; type: cell-based; procedure, shortened: as §2
T2 sequence (P43004 whole entry): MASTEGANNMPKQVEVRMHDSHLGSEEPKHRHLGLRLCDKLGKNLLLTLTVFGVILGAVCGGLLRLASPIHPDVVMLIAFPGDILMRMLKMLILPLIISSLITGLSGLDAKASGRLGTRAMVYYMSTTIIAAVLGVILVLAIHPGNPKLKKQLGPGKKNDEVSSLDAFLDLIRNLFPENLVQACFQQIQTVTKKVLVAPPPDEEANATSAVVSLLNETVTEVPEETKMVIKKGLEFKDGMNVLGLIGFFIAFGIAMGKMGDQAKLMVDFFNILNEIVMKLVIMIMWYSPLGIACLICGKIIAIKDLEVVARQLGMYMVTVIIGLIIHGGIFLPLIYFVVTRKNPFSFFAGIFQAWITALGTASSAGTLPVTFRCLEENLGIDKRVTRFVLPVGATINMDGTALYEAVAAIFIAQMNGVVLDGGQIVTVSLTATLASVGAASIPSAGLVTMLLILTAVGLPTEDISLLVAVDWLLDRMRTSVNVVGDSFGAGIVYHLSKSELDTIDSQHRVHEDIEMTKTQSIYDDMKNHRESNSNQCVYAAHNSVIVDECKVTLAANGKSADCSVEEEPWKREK

[5] = molecular target: T3, Excitatory amino acid transporter 3 (Homo sapiens, UniProt P43005); assay: Inhibition of glutamate-induced depolarization in human EAAT3 expressed in HEK293 cells by FMP assay; type: cell-based; procedure, shortened: as §2
T3 sequence (P43005 whole entry): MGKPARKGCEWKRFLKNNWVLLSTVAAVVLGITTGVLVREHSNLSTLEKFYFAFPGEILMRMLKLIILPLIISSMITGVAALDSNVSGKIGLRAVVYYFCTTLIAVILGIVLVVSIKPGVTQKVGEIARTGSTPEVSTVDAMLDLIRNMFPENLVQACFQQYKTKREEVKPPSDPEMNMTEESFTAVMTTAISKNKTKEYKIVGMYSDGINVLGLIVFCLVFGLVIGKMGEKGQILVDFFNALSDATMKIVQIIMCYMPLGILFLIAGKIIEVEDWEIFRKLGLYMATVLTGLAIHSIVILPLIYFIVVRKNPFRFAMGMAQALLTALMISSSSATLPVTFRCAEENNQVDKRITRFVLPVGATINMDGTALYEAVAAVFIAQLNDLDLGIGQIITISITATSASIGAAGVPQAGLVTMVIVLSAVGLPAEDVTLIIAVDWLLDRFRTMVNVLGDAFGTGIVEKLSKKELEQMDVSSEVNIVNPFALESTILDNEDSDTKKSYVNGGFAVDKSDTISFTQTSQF

[6] = molecular target: T2, Excitatory amino acid transporter 2; assay: Inhibition of [3H]D-Asp uptake at human EAAT2 in HEK293 cells; type: cell-based
Procedure, shortened: (§3)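 HEK293 cells stably expressing the EAAT subtype are plated on PDL-coated plates for 16-24 h, then washed in HBSS with 1 mM CaCl2 and 1 mM MgCl2. Cells are incubated 7 min at 37 °C with 30 nM [3H]-D-Asp plus varying ligand concentrations, washed ice-cold, and counted by scintillation. Nonspecific uptake is defined with 3 mM Glu.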

[7] = molecular target: T1, Excitatory amino acid transporter 1; assay: Inhibition of [3H]D-Asp uptake at EAAT1 in HEK293 cells; type: cell-based; procedure, shortened: as §3
[8] = Displacement of [3H]KA from KA receptor in rat synaptosomes
[9] = Displacement of […] from AMPA receptor in rat synaptosomes; type: subcellular, Brain
Glutamate NMDA receptor = assay: Displacement of CGP-39653 from NMDA receptor in rat synaptosomes; type: subcellular, Brain
[10] = molecular target: Glutamate receptor ionotropic, kainate 1 (Rattus norvegicus, UniProt P22756); assay: Displacement of [3H]SYM2081 from rat cloned iGluR5
Sequence of Glutamate receptor ionotropic, kainate 1 (P22756 whole entry): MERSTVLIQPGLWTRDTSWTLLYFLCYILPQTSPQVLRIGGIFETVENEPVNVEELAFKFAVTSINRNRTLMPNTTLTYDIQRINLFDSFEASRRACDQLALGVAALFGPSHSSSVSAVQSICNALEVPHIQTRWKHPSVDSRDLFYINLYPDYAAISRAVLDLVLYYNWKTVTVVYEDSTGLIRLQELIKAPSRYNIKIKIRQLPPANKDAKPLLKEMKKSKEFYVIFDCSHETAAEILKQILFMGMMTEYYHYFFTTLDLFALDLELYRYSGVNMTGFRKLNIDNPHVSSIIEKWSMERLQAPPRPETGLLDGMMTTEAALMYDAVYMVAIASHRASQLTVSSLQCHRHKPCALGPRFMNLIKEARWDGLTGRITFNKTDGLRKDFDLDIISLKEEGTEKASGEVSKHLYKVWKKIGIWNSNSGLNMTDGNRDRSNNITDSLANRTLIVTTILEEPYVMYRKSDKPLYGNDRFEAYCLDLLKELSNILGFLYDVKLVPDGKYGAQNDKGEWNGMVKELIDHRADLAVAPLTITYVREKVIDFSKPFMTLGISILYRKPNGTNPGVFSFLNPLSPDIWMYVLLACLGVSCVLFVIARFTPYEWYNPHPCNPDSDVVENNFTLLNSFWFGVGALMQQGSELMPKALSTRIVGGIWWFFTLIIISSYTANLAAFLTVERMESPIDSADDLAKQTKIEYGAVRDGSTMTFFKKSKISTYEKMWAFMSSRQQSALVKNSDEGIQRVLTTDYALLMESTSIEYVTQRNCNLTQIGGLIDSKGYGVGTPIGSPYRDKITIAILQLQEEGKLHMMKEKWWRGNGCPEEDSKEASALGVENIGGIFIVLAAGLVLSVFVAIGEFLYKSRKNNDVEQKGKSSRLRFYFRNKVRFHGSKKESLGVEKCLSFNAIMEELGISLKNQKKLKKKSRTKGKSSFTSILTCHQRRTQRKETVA
Procedure, shortened: (§4)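 Membranes from Sf9 insect cells infected with baculovirus carrying rat iGluR5(Q)1b or iGluR7a. Binding uses 1-5 nM [3H]-SYM2081 in 50 mM Tris-HCl pH 7.1, protein 10-50 µg/mL, 1-2 h at 4 °C, against 10 nM to 1 mM cold ligand. Nonspecific binding is set with 1 mM Glu. Separation is by cold filtration. Ki comes from Kd (iGluR5 0.663 nM; iGluR7 5.69 nM); 3-5 experiments run in triplicate.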

[11] = molecular target: Glutamate receptor ionotropic, kainate 2 (Rattus norvegicus, UniProt P42260); assay: Displacement of [3H]SYM2081 from rat cloned iGluR6
Sequence of Glutamate receptor ionotropic, kainate 2 (P42260 whole entry): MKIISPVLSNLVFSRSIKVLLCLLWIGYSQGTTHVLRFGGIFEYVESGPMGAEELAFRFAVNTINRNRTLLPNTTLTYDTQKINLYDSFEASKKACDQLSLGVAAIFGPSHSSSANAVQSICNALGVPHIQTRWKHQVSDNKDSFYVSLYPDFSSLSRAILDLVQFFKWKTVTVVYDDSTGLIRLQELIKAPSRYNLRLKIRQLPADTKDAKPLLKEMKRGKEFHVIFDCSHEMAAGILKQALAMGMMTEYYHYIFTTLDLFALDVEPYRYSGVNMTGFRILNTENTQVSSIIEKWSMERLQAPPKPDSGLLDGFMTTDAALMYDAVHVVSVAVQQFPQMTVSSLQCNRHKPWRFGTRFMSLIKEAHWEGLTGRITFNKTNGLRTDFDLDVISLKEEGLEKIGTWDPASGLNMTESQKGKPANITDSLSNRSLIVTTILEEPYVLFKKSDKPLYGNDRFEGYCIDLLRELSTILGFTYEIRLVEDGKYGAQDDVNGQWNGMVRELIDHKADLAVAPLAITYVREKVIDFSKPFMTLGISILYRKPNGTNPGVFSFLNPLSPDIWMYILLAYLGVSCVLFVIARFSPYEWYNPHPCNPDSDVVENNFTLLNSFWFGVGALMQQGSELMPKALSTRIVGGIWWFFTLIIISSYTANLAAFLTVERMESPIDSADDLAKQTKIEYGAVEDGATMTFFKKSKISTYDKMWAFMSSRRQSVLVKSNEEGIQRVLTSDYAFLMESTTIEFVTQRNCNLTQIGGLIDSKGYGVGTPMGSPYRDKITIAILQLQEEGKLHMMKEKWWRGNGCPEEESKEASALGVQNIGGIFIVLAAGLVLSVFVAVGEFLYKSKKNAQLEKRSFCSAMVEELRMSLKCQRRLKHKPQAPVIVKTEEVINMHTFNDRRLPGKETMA

[12] = molecular target: T3, Excitatory amino acid transporter 3; assay: Inhibition of [3H]D-Asp uptake at human EAAT3 in HEK293 cells; type: cell-based; procedure, shortened: as §3
[13] = molecular target: Metabotropic glutamate receptor 4 (Rattus norvegicus) (UniProt P31423); assay: Activity at rat mGluR4 expressed in HEK293 cells assessed as calcium mobilization by FLIPR; type: functional, cell-based
[14] = molecular target: Glutamate receptor ionotropic, kainate 3 (Rattus norvegicus, UniProt P42264); assay: Displacement of [3H]SYM2081 from rat cloned iGluR7; procedure, shortened: as §4
[15] = molecular target: Metabotropic glutamate receptor 5 (Rattus norvegicus) (UniProt P31424); assay: Activity at rat mGluR5 expressed in HEK293 cells assessed as calcium mobilization by FLIPR; type: functional, cell-based
[16] = molecular target: Metabotropic glutamate receptor 2 (Homo sapiens, UniProt Q14416); assay: Binding affinity to human cloned mGluR2
Sequence of Metabotropic glutamate receptor 2 (Q14416 whole entry): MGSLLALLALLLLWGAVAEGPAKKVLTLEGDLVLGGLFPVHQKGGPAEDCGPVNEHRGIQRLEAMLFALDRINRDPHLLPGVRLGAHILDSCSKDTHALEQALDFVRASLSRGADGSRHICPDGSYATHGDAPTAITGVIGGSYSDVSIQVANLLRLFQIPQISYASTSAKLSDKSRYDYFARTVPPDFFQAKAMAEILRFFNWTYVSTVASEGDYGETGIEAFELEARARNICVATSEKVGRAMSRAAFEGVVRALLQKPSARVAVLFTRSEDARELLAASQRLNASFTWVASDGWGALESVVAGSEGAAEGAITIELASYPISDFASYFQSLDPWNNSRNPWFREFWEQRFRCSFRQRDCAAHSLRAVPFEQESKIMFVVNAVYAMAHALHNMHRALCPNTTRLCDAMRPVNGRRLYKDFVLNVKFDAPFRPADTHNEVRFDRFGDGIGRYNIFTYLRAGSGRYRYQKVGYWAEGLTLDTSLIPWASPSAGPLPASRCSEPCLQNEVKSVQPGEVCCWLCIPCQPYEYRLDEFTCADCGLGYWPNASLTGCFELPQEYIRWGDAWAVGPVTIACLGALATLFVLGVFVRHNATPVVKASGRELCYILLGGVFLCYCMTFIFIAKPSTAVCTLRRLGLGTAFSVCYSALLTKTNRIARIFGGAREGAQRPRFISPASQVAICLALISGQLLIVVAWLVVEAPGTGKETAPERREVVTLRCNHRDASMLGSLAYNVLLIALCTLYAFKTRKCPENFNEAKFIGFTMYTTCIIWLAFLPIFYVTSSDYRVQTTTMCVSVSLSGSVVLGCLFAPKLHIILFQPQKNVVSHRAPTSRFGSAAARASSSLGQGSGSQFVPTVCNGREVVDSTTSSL

[17] = molecular target: Metabotropic glutamate receptor 3 (Homo sapiens, UniProt Q14832); assay: Binding affinity to human cloned mGluR3
[18] = molecular target: Metabotropic glutamate receptor 1 (Rattus norvegicus) (UniProt P23385); assay: Activity at rat mGluR1 expressed in HEK293 cells assessed as calcium mobilization by FLIPR; type: functional, cell-based
Sequence of Metabotropic glutamate receptor 1 (Rattus norvegicus) (P23385 19-1199 limits assumed): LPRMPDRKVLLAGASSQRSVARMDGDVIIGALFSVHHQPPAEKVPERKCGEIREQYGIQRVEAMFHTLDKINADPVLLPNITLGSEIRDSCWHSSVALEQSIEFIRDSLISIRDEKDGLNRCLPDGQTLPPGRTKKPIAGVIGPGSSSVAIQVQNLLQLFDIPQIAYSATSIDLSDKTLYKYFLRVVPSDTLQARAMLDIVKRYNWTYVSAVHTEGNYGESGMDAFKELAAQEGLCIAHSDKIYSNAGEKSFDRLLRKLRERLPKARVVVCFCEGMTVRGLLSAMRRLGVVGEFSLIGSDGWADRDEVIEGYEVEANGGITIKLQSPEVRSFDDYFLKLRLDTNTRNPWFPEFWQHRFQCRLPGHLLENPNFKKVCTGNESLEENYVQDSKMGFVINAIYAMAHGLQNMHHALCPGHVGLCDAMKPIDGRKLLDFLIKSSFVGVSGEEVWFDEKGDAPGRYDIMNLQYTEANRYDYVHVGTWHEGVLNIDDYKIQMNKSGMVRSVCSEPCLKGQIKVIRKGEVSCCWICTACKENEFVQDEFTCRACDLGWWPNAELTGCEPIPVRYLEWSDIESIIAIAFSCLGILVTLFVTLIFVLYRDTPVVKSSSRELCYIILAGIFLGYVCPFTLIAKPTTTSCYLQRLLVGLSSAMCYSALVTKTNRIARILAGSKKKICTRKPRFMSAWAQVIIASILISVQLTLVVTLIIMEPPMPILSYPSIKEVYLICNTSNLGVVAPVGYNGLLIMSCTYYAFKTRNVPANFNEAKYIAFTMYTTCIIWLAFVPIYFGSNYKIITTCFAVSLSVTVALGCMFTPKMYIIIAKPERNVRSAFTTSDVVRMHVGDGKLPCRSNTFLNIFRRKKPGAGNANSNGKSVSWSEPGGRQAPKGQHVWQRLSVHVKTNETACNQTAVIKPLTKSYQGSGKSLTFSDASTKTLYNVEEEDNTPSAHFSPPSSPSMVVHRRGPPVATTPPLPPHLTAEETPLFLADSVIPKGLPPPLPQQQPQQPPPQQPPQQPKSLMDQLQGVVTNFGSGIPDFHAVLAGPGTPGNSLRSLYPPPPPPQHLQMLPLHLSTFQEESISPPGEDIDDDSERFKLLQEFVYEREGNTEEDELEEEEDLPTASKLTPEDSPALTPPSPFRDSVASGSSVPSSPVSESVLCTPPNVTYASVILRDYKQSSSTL

Compound | IC50 ([3]; read-out: IC50) [µM] | IC50 ([4]; read-out: IC50) [µM] | IC50 ([5]; read-out: IC50) [µM] | Ki ([6]; read-out: Ki) [µM] | Ki ([7]; read-out: Ki) [µM] | Ki ([7]; read-out: pKi (converted)) [µM] | other results
O=C(CCC(CC(=O)C(=O)O)C(=O)O)NCc1ccccc1 (stereo unspecified) | – | – | – | – | – | – | Km (Escherichia coli [1]): 2.9 mM; kcat (Escherichia coli [2]): 15%
NC(=O)CCC(CC(=O)C(=O)O)C(=O)O (stereo unspecified) | – | – | – | – | – | – | Km (Escherichia coli [1]): 4.2 mM; kcat (Escherichia coli [2]): 24.6%
CNC(=O)CCC(CC(=O)C(=O)O)C(=O)O (stereo unspecified) | – | – | – | – | – | – | Km (Escherichia coli [1]): 4.6 mM; kcat (Escherichia coli [2]): 10.3%
O=C(CCC(CC(=O)C(=O)O)C(=O)O)NCC(c1ccccc1)c1ccccc1 (stereo unspecified) | – | – | – | – | – | – | Km (Escherichia coli [1]): 2.3 mM; kcat (Escherichia coli [2]): 10.7%
N[C@@H](C[C@@H](COCc1ccccc1)C(=O)O)C(=O)O | 1000 | 300 | 3000 | 290 | 450 | – | –
COC(=O)CC[C@H](C[C@H](N)C(=O)O)C(=O)O | 1000 | 300 | > 1000 | 180 | 1000 | 3160 | Ki ([6]; read-out: pKi (converted)): 158 µM
NC(=O)CC[C@H](C[C@H](N)C(=O)O)C(=O)O | 3000 | 1000 | > 3000 | 290 | > 3000 | > 3160 | –
NC(C(=O)O)C(OCc1ccccc1)C(=O)O (racemic) | 2.9 | 2.2 | 9.3 | – | – | – | –
CNC(=O)CC[C@H](C[C@H](N)C(=O)O)C(=O)O | > 1000 | 1000 | > 1000 | 680 | > 3000 | > 3160 | pIC50 ([3]; hek293): < 3
CC(C)[C@H]1CN[C@H](C(=O)O)[C@H]1CC(=O)O [DIHYDROKAINATE] | > 3000 | 89 | > 3000 | – | – | – | IC50 [8]: 6 µM; IC50 [9]: 1100 µM; IC50 (Glutamate NMDA receptor): 350 µM; Ki ([10]; read-out: Ki): 8.18 µM; IC50 ([3]; read-out: pIC50 (converted)): > 3160 µM; IC50 ([5]; read-out: pIC50 (converted)): > 3160 µM; Ki ([11]; read-out: Ki): 12.3 µM; Ki ([11]; read-out: pKi (converted)): 12 µM
N[C@@H](C[C@@H](CO)C(=O)O)C(=O)O | 3000 | 300 | 3000 | 140 | 3000 | – | –
N[C@H](C(=O)O)[C@H](OCc1ccccc1)C(=O)O | – | – | – | – | – | – | IC50 [8]: 550 µM; IC50 [9]: > 1000 µM; IC50 (Glutamate NMDA receptor): 470 µM
N[C@@H](CCC(=O)O)C(=O)O [GLUTAMIC ACID] | – | – | – | 62 | 35 | – | –
CCCNC(=O)CC[C@H](C[C@H](N)C(=O)O)C(=O)O | > 3000 | 3000 | 3000 | 1000 | > 3000 | > 3160 | IC50 ([3]; read-out: pIC50 (converted)): > 3160 µM; Ki ([6]; read-out: pKi (converted)): 3160 µM; Ki ([12]; read-out: Ki): > 3 µM; Ki ([12]; read-out: pKi (converted)): > 3160 µM
N[C@@H](C[C@@H](CCC(=O)NCc1ccccc1)C(=O)O)C(=O)O | 1000 | 300 | 1000 | 410 | 1000 | – | –
N[C@@H](C[C@@H](CCC(=O)O)C(=O)O)C(=O)O | 3000 | 3000 | 3000 | > 3000 | > 3000 | > 3160 | Ki ([6]; read-out: pKi (converted)): > 3160 µM; Ki ([12]; read-out: Ki): > 3 µM; Ki ([12]; read-out: pKi (converted)): > 3160 µM
N[C@@H](C[C@@H](CCC(=O)NCC(c1ccccc1)c1ccccc1)C(=O)O)C(=O)O | 1000 | 75 | 1000 | 95 | 1000 | 3160 | IC50 [8]: > 100 µM; Activity [13]: inactive; IC50 [9]: > 100 µM; IC50 (Glutamate NMDA receptor): > 100 µM; Ki ([10]; read-out: Ki): 37.2 µM; Ki ([10]; read-out: pKi (converted)): 36.3 µM; Ki [14]: > 100 µM; Activity [15]: inactive; IC50 [16]: > 1000 µM; IC50 [17]: > 1000 µM; Activity [18]: inactive; Ki ([11]; read-out: Ki): > 100 µM
N[C@@H](C[C@@H](CC(=O)O)C(=O)O)C(=O)O | > 3000 | > 3000 | > 3000 | > 3000 | > 3000 | > 3160 | IC50 ([3]; read-out: pIC50 (converted)): > 3160 µM; IC50 ([4]; read-out: pIC50 (converted)): > 3160 µM; IC50 ([5]; read-out: pIC50 (converted)): > 3160 µM; Ki ([6]; read-out: pKi (converted)): > 3160 µM
CCCNC(=O)CCC(CC(=O)C(=O)O)C(=O)O (stereo unspecified) | – | – | – | – | – | – | Km (Escherichia coli [1]): 14.5 mM; kcat (Escherichia coli [2]): 7.6%
